Measured values as given in ChEMBL document CHEMBL1765003, “Discovery of (1S,2R,3R)-2,3-dimethyl-2-phenyl-1-sulfamidocyclopropanecarboxylates: novel and highly selective aggrecanase inhibitors” (J Med Chem, 2011).

Assays:
[1] = Oral bioavailability in Sprague-Dawley rat at 10 mg/kg; format: ADME, organism-based; details: Sprague-Dawley, in vivo
[2] = target: Matrix metalloproteinase-9 (Homo sapiens, UniProt P14780); assay: Inhibition of human recombinant MMP9 after 60 mins by fluorescence plate reader
Matrix metalloproteinase-9, sequence (P14780 whole entry): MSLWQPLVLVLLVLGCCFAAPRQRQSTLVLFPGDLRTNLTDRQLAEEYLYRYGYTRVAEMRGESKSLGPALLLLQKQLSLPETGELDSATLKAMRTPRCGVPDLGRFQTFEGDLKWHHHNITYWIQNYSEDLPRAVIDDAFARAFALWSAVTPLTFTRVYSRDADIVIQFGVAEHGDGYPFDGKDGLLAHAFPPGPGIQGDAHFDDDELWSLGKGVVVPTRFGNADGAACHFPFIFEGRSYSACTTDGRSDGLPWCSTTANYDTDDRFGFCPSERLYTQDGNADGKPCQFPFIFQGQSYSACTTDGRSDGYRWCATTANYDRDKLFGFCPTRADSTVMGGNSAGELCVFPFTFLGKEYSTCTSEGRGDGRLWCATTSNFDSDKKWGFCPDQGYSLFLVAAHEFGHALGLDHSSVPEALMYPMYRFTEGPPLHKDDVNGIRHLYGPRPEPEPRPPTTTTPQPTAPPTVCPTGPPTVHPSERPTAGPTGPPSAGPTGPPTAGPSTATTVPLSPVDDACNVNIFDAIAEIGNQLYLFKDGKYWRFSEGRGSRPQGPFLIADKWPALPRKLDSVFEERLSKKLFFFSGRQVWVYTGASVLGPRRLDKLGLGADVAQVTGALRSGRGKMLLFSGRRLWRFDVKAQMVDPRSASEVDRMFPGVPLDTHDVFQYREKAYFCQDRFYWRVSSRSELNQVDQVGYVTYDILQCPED
Outline: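 rh-MMP-9 at 4 ng/mL with 10 μM MOCAc-Pro-Leu-Gly-Leu-A2pr(Dnp)-Ala-Arg-NH₂, in 100 mM Tris-HCl pH 7.5, 150 mM NaCl, 10 mM CaCl₂, 0.05% Brij-35. Enzyme and inhibitor preincubated for 15 min at 25 °C before substrate. Fluorescence (ex 325/em 405 nm) read at 60 min. IC50 from three linear-range points; ≥2 runs averaged.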

Interstitial collagenase = target: T1, Interstitial collagenase (Homo sapiens, UniProt P03956); assay: Inhibition of human recombinant MMP1 after 60 mins by fluorescence plate reader
T1 sequence (P03956 whole entry): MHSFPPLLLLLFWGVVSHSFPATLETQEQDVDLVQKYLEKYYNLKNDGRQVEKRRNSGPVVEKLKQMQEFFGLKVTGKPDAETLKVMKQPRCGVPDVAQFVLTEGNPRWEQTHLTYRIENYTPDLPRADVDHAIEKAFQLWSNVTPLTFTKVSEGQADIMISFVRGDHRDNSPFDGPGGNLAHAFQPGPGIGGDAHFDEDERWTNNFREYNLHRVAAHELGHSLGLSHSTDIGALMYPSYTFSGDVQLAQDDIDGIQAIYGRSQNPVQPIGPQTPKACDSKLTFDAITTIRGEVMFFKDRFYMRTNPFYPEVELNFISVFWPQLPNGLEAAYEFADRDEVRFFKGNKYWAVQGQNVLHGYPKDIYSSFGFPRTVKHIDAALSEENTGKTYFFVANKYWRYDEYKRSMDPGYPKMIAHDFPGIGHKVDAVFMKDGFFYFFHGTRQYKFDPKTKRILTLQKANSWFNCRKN
Outline: (§1)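 Recombinant human enzyme at 20 ng/mL with 10 μM MOCAc-Lys-Pro-Leu-Gly-Leu-A2pr(Dnp)-Ala-Arg-NH₂, in 100 mM Tris-HCl pH 7.5, 150 mM NaCl, 10 mM CaCl₂, 0.05% Brij-35. Enzyme pretreated with inhibitor for 15 min at 25 °C, then substrate added. Fluorescence (ex 325, em 405 nm) read at 60 min. IC50 taken from three points in the linear range; mean of ≥2 determinations.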

Cytochrome P450 2C19 = Cytochrome P450 2C19 (Homo sapiens, UniProt P33261); assay: Inhibition of CYP2C19 at up to 50 uM; format: ADME
Cytochrome P450 2C19, sequence (P33261 whole entry): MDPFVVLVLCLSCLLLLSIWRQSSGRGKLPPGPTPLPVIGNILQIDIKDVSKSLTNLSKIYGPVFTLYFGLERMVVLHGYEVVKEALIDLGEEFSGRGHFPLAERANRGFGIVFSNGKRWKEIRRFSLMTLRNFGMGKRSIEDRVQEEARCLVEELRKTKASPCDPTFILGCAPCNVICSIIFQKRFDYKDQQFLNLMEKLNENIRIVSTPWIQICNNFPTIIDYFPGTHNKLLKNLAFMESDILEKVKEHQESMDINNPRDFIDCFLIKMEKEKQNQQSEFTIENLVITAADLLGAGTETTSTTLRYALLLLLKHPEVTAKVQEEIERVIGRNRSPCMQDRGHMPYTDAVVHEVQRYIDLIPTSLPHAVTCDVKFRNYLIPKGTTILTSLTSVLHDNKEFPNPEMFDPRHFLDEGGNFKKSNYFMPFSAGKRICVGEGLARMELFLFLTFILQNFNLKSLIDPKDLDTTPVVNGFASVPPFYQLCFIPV

[3] = Clearance in Sprague-Dawley rat at 1 mg/kg, iv; format: ADME, organism-based; design: dose 1 mg/kg, route intravenous; details: in vivo
Outline: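 Intravenous dose of 1 mg/kg. Blood sampled at 0.50, 1, 2, 4, 8 and 24 h. Plasma obtained by centrifugation at 10 000 rpm for 5 min and kept at −20 °C until analysis.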

Cytochrome P450 1A2 = target: T2, Cytochrome P450 1A2 (Homo sapiens, UniProt P05177); assay: Inhibition of CYP1A2 at up to 50 uM; format: ADME
T2 sequence (P05177 whole entry): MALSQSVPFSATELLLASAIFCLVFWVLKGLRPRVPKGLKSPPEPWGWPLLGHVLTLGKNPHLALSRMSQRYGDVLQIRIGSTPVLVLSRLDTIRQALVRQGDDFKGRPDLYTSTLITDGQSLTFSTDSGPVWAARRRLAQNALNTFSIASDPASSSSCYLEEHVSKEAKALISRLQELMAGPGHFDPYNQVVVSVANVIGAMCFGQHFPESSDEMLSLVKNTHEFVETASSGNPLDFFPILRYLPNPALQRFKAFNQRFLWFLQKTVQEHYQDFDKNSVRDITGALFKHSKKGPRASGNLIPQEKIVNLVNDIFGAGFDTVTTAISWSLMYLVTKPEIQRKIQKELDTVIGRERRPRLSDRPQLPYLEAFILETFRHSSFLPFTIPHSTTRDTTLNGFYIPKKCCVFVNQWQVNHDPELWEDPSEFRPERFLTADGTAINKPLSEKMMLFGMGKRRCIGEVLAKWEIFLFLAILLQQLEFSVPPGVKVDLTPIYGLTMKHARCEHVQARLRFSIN

[4] = AUC in Sprague-Dawley rat at 10 mg/kg, po; format: ADME, organism-based; design: dose 10 mg/kg, route oral; details: plasma
Stromelysin-1 = Stromelysin-1 (Homo sapiens, UniProt P08254); assay: Inhibition of human recombinant MMP3 after 60 mins by fluorescence plate reader
Stromelysin-1, sequence (P08254 whole entry): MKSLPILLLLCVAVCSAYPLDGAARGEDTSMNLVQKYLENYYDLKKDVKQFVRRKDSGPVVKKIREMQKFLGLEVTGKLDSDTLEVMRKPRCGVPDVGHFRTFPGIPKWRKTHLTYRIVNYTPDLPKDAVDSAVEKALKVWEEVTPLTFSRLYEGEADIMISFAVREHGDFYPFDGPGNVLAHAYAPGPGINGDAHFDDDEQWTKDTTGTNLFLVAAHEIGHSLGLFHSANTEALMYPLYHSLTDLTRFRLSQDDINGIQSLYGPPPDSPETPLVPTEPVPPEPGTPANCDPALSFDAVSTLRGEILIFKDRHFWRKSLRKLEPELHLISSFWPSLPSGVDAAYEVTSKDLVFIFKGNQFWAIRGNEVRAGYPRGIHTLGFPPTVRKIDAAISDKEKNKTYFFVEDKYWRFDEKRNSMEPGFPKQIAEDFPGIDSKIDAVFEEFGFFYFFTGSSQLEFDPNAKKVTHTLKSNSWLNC
Outline: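 rh-MMP-3 at 40 ng/mL with 10 μM MOCAc-Arg-Pro-Lys-Pro-Val-Glu-Nva-Trp-Arg-Lys(Dnp)-NH₂, in Tris-HCl pH 7.5/NaCl/CaCl₂/Brij-35 buffer. Inhibitor preincubated for 15 min at 25 °C. Fluorescence (ex 325/em 405 nm) read at 60 min. IC50 from three central linear points; at least two determinations averaged.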

Cytochrome P450 2D6 = Cytochrome P450 2D6 (Homo sapiens, UniProt P10635); assay: Inhibition of CYP2D6 at up to 50 uM; format: ADME
Cytochrome P450 2D6, sequence (P10635 whole entry): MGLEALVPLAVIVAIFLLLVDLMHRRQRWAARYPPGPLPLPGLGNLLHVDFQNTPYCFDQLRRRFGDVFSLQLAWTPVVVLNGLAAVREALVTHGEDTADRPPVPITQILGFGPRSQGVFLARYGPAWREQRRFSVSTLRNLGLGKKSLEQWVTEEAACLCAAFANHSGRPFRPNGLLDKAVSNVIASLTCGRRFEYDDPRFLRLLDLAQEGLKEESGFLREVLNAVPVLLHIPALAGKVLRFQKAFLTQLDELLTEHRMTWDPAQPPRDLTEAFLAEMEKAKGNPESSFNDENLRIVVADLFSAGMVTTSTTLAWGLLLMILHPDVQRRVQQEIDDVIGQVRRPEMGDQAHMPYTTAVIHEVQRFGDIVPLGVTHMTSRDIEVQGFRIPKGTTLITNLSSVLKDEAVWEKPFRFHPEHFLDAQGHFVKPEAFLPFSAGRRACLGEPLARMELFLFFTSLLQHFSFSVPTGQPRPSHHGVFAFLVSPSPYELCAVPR

[5] = Half life in Sprague-Dawley rat at 10 mg/kg, po; format: ADME, organism-based; design: dose 10 mg/kg, route oral; details: in vivo
[6] = target: T3, A disintegrin and metalloproteinase with thrombospondin motifs 4 (Homo sapiens, UniProt O75173); assay: Inhibition of human recombinant aggrecanase 1 after 150 mins by fluorescence plate reader
T3 sequence (O75173 whole entry): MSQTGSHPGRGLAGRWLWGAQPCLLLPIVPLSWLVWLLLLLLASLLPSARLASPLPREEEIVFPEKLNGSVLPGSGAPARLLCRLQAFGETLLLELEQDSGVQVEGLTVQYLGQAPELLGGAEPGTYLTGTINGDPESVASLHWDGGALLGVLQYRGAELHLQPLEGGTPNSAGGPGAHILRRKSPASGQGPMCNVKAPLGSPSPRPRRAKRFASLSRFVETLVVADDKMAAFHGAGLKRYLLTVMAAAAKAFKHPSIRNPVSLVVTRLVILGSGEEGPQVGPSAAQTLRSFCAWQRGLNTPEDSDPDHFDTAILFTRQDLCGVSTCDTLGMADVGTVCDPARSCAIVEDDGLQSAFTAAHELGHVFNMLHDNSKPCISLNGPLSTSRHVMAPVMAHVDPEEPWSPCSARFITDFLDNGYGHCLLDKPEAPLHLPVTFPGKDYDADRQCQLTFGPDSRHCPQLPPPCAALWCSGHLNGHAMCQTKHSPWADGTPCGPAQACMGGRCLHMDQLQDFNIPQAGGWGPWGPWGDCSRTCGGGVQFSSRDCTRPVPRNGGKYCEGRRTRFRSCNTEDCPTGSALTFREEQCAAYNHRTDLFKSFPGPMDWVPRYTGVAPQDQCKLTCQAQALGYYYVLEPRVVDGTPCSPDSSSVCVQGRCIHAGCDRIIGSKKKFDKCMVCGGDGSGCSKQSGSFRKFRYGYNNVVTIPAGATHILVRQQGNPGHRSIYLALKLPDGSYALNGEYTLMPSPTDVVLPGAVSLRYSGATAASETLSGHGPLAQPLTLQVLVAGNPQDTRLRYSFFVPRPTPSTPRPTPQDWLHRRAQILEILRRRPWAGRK

[7] = target: Matrix metalloproteinase-14 (Homo sapiens, UniProt P50281); assay: Inhibition of human recombinant MMP14 after 60 mins by fluorescence plate reader; outline: as §1

C[C@@H]1[C@](C)(c2ccccc2)[C@]1(NS(=O)(=O)N1CCc2c(nc3cc(F)ccn23)C1)C(=O)O
bioavailability [1]: 103%
IC50 [2]: > 10 µM
IC50 (Interstitial collagenase): > 10 µM
inhibition (INH) (Cytochrome P450 2C19): Not Active
clearance [3]: 1 mL/min/kg
inhibition (INH) (Cytochrome P450 1A2): Not Active
AUC [4]: 421 µM·h
IC50 (Stromelysin-1): 9.6 µM
inhibition (INH) (Cytochrome P450 2D6): Not Active
half-life [5]: 4 h
IC50 [6]: 0.023 µM
IC50 [7]: > 10 µM
